# PfG6PD inh – PfG6PD (Plasmodium falciparum) enzyme inhibition; AID 504690; PfGluPho enzyme, NADPH resazurin-diaphorase fluorescence; inhibition, % at 20 µM; 0.78% of 350,000 active;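 active = inhibition reaching at least a set limit at 20 µM in the primary screen, cut at about 59% in these data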;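 also: 0% = DMSO wells with substrate and 100% = DMSO wells lacking glucose-6-phosphate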
# ABHD5-PLIN5 inh – blocks binding of human ABHD5 to perilipin-5 | 0.78% of 360,000 active | Split G. princeps luciferase complementation, luminescence, 4 h | inhibition, % at 4 µM | AID 602281 | Q00G26+Q8WTS1;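 active = inhibition above the mean inhibition across every tested compound plus 3 SD, cut at about 22% in these data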;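 also: 0% = DMSO only wells and the 100% control is not disclosed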
# MC4R antagonist – human MC4R antagonism in cAMP assay; P32245; inhibition, % at 6.5 µM; MC4R-expressing cells, MTII-stimulated cAMP, LANCE TR-FRET; 0.48% of 360,000 active;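 active = inhibition above its plate's cutoff, the mean of tested wells on that plate plus 3 SD, cut at about 29% in these data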;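 also: 0% = Melanotan II alone and 100% = Melanotan II plus saturating MCL0020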
#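 Material: U2OS-MC4R stable cell line | Reagent: Melanotan II challenge after compound preincubation | Doses: One concentration, 6.5 µM nominal | Incubation: 30-min compound preincubation, 1-h Melanotan II challenge, 1-h detection, room temperature | Signal: TR-FRET cAMP assay | Replicates: One well per compound, no replicates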
# B2AR ag – activates human beta-2 adrenergic receptor causing internalization. P07550. Am2.2-beta2AR cells, FAP receptor internalization, flow cytometry. response, % (concentration not given with the values). 0.43% of 340,000 active. AID 504454;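 active = response above a set limit, near 3 SD of response in nonfluorescent compounds, cut at about 42% in these data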
# Target sequence (P07550 whole entry, looked up): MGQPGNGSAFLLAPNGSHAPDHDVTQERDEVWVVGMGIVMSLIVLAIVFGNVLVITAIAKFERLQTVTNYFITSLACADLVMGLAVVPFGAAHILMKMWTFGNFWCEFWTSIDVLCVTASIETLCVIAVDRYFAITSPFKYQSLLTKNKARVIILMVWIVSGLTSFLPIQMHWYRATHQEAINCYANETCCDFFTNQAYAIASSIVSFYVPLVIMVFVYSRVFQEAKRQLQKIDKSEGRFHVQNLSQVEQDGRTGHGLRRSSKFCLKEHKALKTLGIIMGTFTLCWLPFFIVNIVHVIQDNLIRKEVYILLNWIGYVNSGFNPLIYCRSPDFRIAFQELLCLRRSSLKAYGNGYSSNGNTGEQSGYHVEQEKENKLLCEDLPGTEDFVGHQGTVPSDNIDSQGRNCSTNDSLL
# MC4R barr agon – agonists of human melanocortin 4 receptor (MC4R) beta-arrestin. U2OS MC4R beta-arrestin complementation, luminescence; percent of melanotan II response, DMSO zero. activation, % at 8.9 µM. 0.98% of 360,000 active;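 active = activation above a per-plate cutoff, the mean activation of sample wells on that plate plus 3 SD, cut at about 8% in these data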
# * marks the source's active call; other numbers are inactive results; i = inactive; / = no result shown. Compounds with a hit are over-represented: about 3% of the library has one in this group of screens.
SMILES,PfG6PD inh,ABHD5-PLIN5 inh,MC4R antagonist,B2AR ag,MC4R barr agon
C=CCN1C(=O)C2(OCCO2)c2cc(C)ccc21,-6.6,-8.0,-3.7,3.9,-1.6
CC(=O)Nc1cc(-c2cccc(C(=O)NCCN(C)C)c2)cn2c(-c3ccc(C(C)=O)cc3)cnc12,/,6.5,-9.9,/,0.1
Cc1ccc(C)c(NC(=O)c2cc(-c3ccccc3)nn2-c2ccccc2)c1,22.2,-13.4,12.1,1.9,0.5
COc1ccc(-n2nnc3c(SC(C(C)=O)C(=O)N(C)C)ncnc32)cc1 (centres undefined),63.5*,-13.3,1.4,3.7,-4.7
COc1ccc(C2(CNC(=O)/C=C/c3ccco3)CCCC2)cc1OC,57.2,35.4*,1.5,-3.5,-1.4
COc1cc(NS(=O)(=O)c2ccc(NC(=S)NC(=O)c3ccc(F)c(F)c3)cc2)nc(OC)n1,-24.6,2.6,2.2,6.5,-2.7
O=C(C[n+]1ccc2ccccc2c1)c1cccc2ccccc12,14.2,2.9,-0.8,16.2,-0.2
Brc1ccccc1Cn1c(-c2cscn2)nc2ccccc21,-11.3,2.7,-0.2,7.4,9.3*
CC(C)(C)N1C(=O)[C@H]2[C@@H](c3ccc(Br)cc3)N3C(=O)N(c4ccccc4)C(=O)[C@@]3(C)[C@H]2C1=O,3.4,-1.3,0.1,-1.6,0.6
Cc1ccc2nc(/C(C#N)=C\c3ccc([N+](=O)[O-])o3)[nH]c2c1,43.1,-10.3,-47.3,-363.8,766.2*
Cc1nn(-c2ccccc2)c(Cl)c1/C=N/NC(=O)c1cccnc1,-20.9,0.0,-12.4,50.0*,0.7
O=C(NC1=NCCS1)c1ccc(N2CCCC2=O)cc1,1.8,5.4,25.4,47.7*,0.7
COc1ccc(N(CC(C)C)S(=O)(=O)c2nnc(NC(=O)c3ccco3)s2)cc1,-36.2,-2.4,-0.7,14.2,-0.4
CCCCNC(=O)C1=C(N)C(C(=O)Nc2ccc(C)c(S(=O)(=O)N3CCCCC3)c2)SC1=Nc1ccc(C)cc1C (centres undefined),-12.6,24.2*,-2.0,5.4,-0.8
Cc1cc(NC(=O)CSc2nnc(NCc3ccccc3)s2)no1,0.7,-1.3,8.9,-2.5,1.2
COc1cccc(N2CCN(CC(=O)NC(=O)NC3CCCCC3)CC2)c1,4.1,-2.9,-0.5,2.5,1.3
COc1cccc(OC)c1C(=O)Oc1ccc2c(c1)O/C(=C\c1ccncc1)C2=O,10.9,8.4,6.4,23.6,8.6*
C=CCn1c(SCC(=O)NCCCC)nc2scc(-c3ccco3)c2c1=O,46.1,39.7*,3.1,1.8,-2.6
Cc1c(Cl)cccc1NC(=O)COC(=O)CCc1nc2ccccc2n1-c1ccccc1,-6.1,-3.6,14.0,-2.8,8.3*
COC(=O)C1=C(C)N(Cc2ccccc2)C(=O)N[C@H]1c1cccc(C(F)(F)F)c1,11.7,2.9,0.5,2.8,0.2
CN(C(=O)COC(=O)c1ccc2c(c1)OCO2)c1c(N)n(Cc2ccccc2)c(=O)[nH]c1=O,-5.8,2.9,4.8,-3.0,-3.1
O=C(NC1CCCCC1)C(c1cccnc1)N(C(=O)CCl)c1cccc(Cl)c1 (centres undefined),3.1,10.3,4.2,34.5,13.2*
Fc1ccc(Nc2ccc(-c3ccc(F)cc3)nn2)cc1,-0.4,0.0,-4.0,-8.3,0.6
COc1ccc(Cl)cc1C(=O)Nn1c(-c2cccs2)nc2ccccc2c1=O,-5.3,-6.7,19.8,67.8*,-1.8
Cc1cc(=O)oc2c(O)c(O)ccc12,4.4,4.9,6.9,-4.7,-1.6
SMILES,PfG6PD inh,ABHD5-PLIN5 inh,MC4R antagonist,B2AR ag,MC4R barr agon
Cc1cc(C)c2nc(Cl)c(CN(Cc3ccco3)C(=O)Nc3ccccc3C)cc2c1,10.6,3.7,-19.7,42.5*,-2.6
CC1(C(=O)NCc2cccc(C(F)(F)F)c2)CCN1C1Cc2ccccc2C1 (centres undefined),/,6.2,-5.3,/,0.6
CCCCc1ccc(NC(=O)CSC2=NN3CCCC(=O)N=C3S2)cc1,7.3,-3.0,1.1,71.5*,-0.8
Cc1nnnn1/C(=C\c1ccccc1)C(=O)OCC(=O)NC(C)(C)C,-13.5,12.6,14.8,18.9,1.5
CCCc1c(C(=O)N/N=C/c2ccc(OC)c(OCc3ccccc3)c2)nnn1-c1nonc1N,0.2,4.9,18.9,-0.7,-2.9
O=S(=O)(c1cccs1)N1CN(Cc2ccc(Cl)cc2)c2nc3ccccc3nc21,-20.9,4.0,1.4,-6.1,2.6
CCOC(=O)C(C(=O)OCC)c1cc(Br)c2noc3c2c1C(=O)c1ccccc1-3,83.7*,1.3,-3.4,i,-2.7
Cc1ccc(N(NC(=O)C(O)(c2ccccc2)c2ccccc2)C(=O)CCl)cc1,15.4,6.1,26.8,5.0,10.4*
CCCCNc1ccc(C(CC(N)=O)NC(=O)Cc2cccc3ccccc23)cc1[N+](=O)[O-] (centres undefined),-1.6,-2.6,1.8,-2.9,-1.9
Cc1cccc(NS(=O)(=O)c2ccc3nc(-c4ccccc4)[nH]c3c2)c1C,-20.9,3.9,-0.8,-15.6,9.0*
Cc1cc(C(=O)CSc2nnnn2C)c(C)n1CCc1ccc(Cl)cc1,3.0,2.6,5.9,-2.4,0.8
Cc1cc(OC(C)C(=O)NCC2CCCO2)cc(C)c1Cl (centres undefined),4.1,2.9,-2.0,-1.6,0.8
O=C(/C=C/c1ccccc1F)c1ccoc1,0.9,30.8*,11.2,0.0,0.6
Cc1cc(S(=O)(=O)Nc2ccc3ccccc3c2)c(C)s1,23.4,-6.0,-6.3,7.8,8.8*
Cc1ccc(/C=N/NC(=O)CN2CCN(S(=O)(=O)c3ccc(Br)cc3)CC2)s1,9.6,4.1,2.7,-2.9,-0.4
COc1ccc(Cc2c(-c3ccco3)nc3ccc(Cl)cn23)c(C)c1,/,26.8*,/,/,/
O=C(CN(c1ccc(Cl)c(C(F)(F)F)c1)S(=O)(=O)c1ccccc1)N/N=C/c1cccc2c1OCCO2,47.8,-12.8,2.2,2.2,-0.1
O=C(NCCc1cccnc1)C1CCC(=O)N(CCc2cccc(F)c2)C1 (centres undefined),-14.4,22.1*,3.4,5.6,2.1
CCOCCCNCc1ccc(OC)cc1,-5.1,3.1,-4.0,-0.4,-2.3
Cc1ccc(N(C(=O)CNC(=O)c2ccco2)C(C(=O)NC2CCCCC2)c2cccnc2)cc1 (centres undefined),-5.7,3.5,-3.0,-4.9,-0.2
O=C1c2cccc3cccc(c23)C(=O)N1c1ccc2ncccc2c1,6.5,2.9,0.6,69.5*,4.4
Oc1ccccc1CNc1ccc(Br)cn1,10.5,-5.3,-4.4,-7.1,48.9*

# Bioassay records (PubChem)
